Source: article PMC3921891 (European journal of pharmacology, 2010)
“Also recorded” adds a separate entry of the source. Read-outs that look alike come from different tables or passages of the source. Marks after values point to notes of the source that are not given here.

What was measured:
[1] = test system: reactive oxygen species in NCI-H1299 cells; experiment: Reactive oxygen species; format: cell-based, human; conditions: for % Fluorescence Intensity, inhibitor alone (basal): PP2 10 µM or GM6001 (10 µM); for effect on H2O2-induced reactive oxygen species / effect on BA1-induced reactive oxygen species: NAC (5 mM), data not shown; for effect on basal reactive oxygen species: inhibitor alone; for effect on basal reactive oxygen species / effect on BA1-induced reactive oxygen species: PP2 10 µM, GM6001 10 µM
[2] = test system: EGF receptor in NCI-H1299 cells transfected with NMB receptor; format: cell-based, human; conditions: for effect of PP2 / GM6001 on NMB-induced EGF receptor transactivation: 10 µM inhibitor, densitometry of 3 experiments (Fig. 3B, C)
In short: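 NCI-H1299 cells expressing transfected NMB receptor, grown to a monolayer, held in SIT medium 3 h. Inhibitors were added 30 min before stimulation with 0.1 µM NMB or BA1 for 2 min. Cells were lysed. 400 µg protein was immunoprecipitated overnight at 4°C with anti-phosphotyrosine, run on 4–20% SDS-PAGE and blotted with anti-EGF receptor. Alternatively, 20 µg extract was probed with anti-PY1068-EGF receptor. Detection was by ECL with densitometry.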

NSCLC patients = conditions: particularly a subgroup with EGF receptor mutations; no reference given; cited from earlier work
[3] = test system: ERK (p42/p44 MAP kinase) in NCI-H1299 cells transfected with NMB receptor; experiment: ERK tyrosine phosphorylation, Western blot; format: cell-based, human; conditions: abstract statement
In short: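 Monolayers of NCI-H1299 cells with transfected NMB receptor were held in SIT medium 3 h. Inhibitors or anti-growth-factor antibodies (5 µg/ml) were given for 30 min, then 0.1 µM NMB or BA1 for 2 min. Lysate (20 µg) was run on 4–20% gels and blotted with anti-phospho-ERK, with anti-ERK or anti-tubulin as loading controls. Detection was by ECL with densitometry.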

NCI-H1299 cells [4] = experiment: MTT proliferation assay, NCI-H1299; format: cell-based, human
lung cancer cells = conditions: in vitro; ref Witta et al., 2006; Ono et al., 2004; Janmaat et al., 2003; cited from earlier work
NCI-H1299 cells [5] = experiment: Clonogenic assay, NCI-H1299; format: cell-based, human
[6] = test system: TGFα release from NCI-H1299 cells; experiment: TGFα release, TGFα immunoassay; format: cell-based, human; conditions: inhibitor pretreatment, NMB 100 nM
[7] = test system: EGF receptor in NCI-H1299 cells; experiment: EGF receptor tyrosine phosphorylation, Western blot, NCI-H1299 cells; format: cell-based, human
NMB receptor = conditions: ref Jensen et al., 2008; Ashwood et al., 1998; cited from earlier work
GRP receptor = conditions: ref Jensen et al., 2008; Ashwood et al., 1998; cited from earlier work
[8] = Tiron 5 mM, None = 100 ± 7, mean ± S.D. of 6 determinations

OO [H2O2]
generation of reactive oxygen species ([1]; BA1 0.1 µM, NMB 0.1 µM or H2O2 10 µM): significantly increased
% Fluorescence Intensity, stimulus alone ([1]; NMB 0.1 µM, H2O2 10 µM or BA1 0.1 µM, 2 hour, None = 100 ± 7, mean ± S.D. of 6 determinations, P < 0.01): 589 ± 60 ^b %

O=S(=O)(O)c1cc(O)c(O)c(S(=O)(=O)O)c1 [Tiron]
effect on NMB-induced reactive oxygen species ([1]; Tiron 5 mM): greatly reduced
% Fluorescence Intensity, inhibitor + H2O2 ([1]; Tiron 5 mM 30 min prior to H2O2 10 µM, 2 hour, mean ± S.D. of 6 determinations, P < 0.01): 200 ± 14 ^b %
% Fluorescence Intensity, inhibitor + NMB ([1]; Tiron 5 mM 30 min prior to NMB 0.1 µM, 2 hour, mean ± S.D. of 6 determinations): 92 ± 9%
% Fluorescence Intensity, inhibitor alone (basal) [1, 8]: 82 ± 11%
effect on H2O2-induced reactive oxygen species ([1]; Tiron 5 mM): greatly reduced
effect on basal reactive oxygen species ([1]; Tiron 5 mM): had little effect
effect of Tiron on NMB-induced EGF receptor transactivation ([2]; 10 mM Tiron (Fig. 4D)): significantly inhibited
effect of Tiron on NMB-induced EGF receptor transactivation ([2]; 0.1 or 1 mM Tiron (Fig. 4C, D)): had little effect
effect of Tiron on NMB-induced EGF receptor transactivation, dose dependence ([2]; 0.1 to 10 mM Tiron (Fig. 4C)): inhibited in a dose-dependent manner

COc1cc2ncnc(Nc3ccc(F)c(Cl)c3)c2cc1OCCCN1CCOCC1 [gefitinib]
NSCLC patients responding (NSCLC patients): 10%
effect on EGF receptor transactivation or ERK tyrosine phosphorylation caused by NMB-like peptides [3]: inhibited
effect on proliferation at 1 and 3 µg/ml (NCI-H1299 cells [4]; gefitinib 1 and 3 µg/ml): having no effect
variation of sensitivity of lung cancer cells to gefitinib (lung cancer cells): up to 2700 fold
effect on colony number and size (NCI-H1299 cells [5]; 1 µg/ml gefitinib, 2 weeks (Fig. 5B3)): slightly reduced colony number and size

CNC(=O)[C@H](Cc1c[nH]c2ccccc12)NC(=O)[C@@H](CC(=O)NO)CC(C)C [GM6001, (R)-N4-Hydroxy-N1-[(S)-2-(1H–indol-3-yl)-1-methylcarbamoyl-ethyl]-2-isobutyl-succinamide]
effect on BA1-induced reactive oxygen species [1]: inhibited the increase in reactive oxygen species
% Fluorescence Intensity, inhibitor alone (basal) [1, 8]: 94 ± 4%
effect on basal reactive oxygen species ([1]; Tiron 5 mM): had little effect
effect of PP2 / GM6001 on NMB-induced EGF receptor transactivation [2]: markedly inhibited
effect of PP2 / GM6001 on NMB-induced EGF receptor transactivation ([2]; listed as GM60001): reduced significantly
effect on NMB-induced TGFα secretion [6]: reversed

bombesin
tyrosine phosphorylation of the 170 kDa EGF receptor ([7]; native NCI-H1299 cells, 0.1 µM (Fig. 1A)): caused tyrosine phosphorylation of the 170 kDa EGF receptor
increase in EGF receptor tyrosine phosphorylation ([7]; native NCI-H1299 cells, 0.1 µM, 2 min, densitometry analysis of 4 experiments (Fig. 1B)): 1.4 fold

CC(=O)N[C@@H](CS)C(=O)O [NAC, N-acetylcysteine]
effect on BA1-induced reactive oxygen species [1]: reduced
effect on H2O2-induced reactive oxygen species ([1]; Tiron 5 mM): reduced
effect of NAC on NMB-induced EGF receptor tyrosine phosphorylation ([2]; 5 mM NAC pretreatment, NMB 0.1 µM, 4 experiments (Fig. 4A, B)): inhibited

COc1ccc(C2(CNC(=O)[C@](C)(Cc3c[nH]c4ccccc34)NC(=O)Nc3ccc([N+](=O)[O-])cc3)CCCCC2)nc1 [PD176252]
affinity for NMB receptor (NMB receptor): high affinity
affinity for GRP receptor (GRP receptor): high affinity

C[C@@](Cc1c[nH]c2ccccc12)(NC(=O)Nc1ccc([N+](=O)[O-])cc1)C(=O)NCC1(c2ccccn2)CCCCC1 [PD168368]
effect on EGF receptor transactivation or ERK tyrosine phosphorylation caused by NMB-like peptides [3]: inhibited
effect of 3 µM PD168368 on the gefitinib dose response curve (NCI-H1299 cells [4]; 3 µM PD168368, relative to no additions): shifted to the left
effect of PD168368 alone on proliferation (NCI-H1299 cells [4]; PD168368 alone, mean of 8 determinations (Fig. 5A)): inhibited the proliferation of NCI-H1299 cells in a dose-dependent manner
effect of PD168368 on the gefitinib dose-response curve (NCI-H1299 cells [4]; increasing concentrations of PD168368 with gefitinib (Fig. 5A)): progressive shift to the left of the gefitinib dose-response curve
effect on BA1-induced EGF receptor tyrosine phosphorylation ([2]; 1 µM antagonist, 30 min pretreatment, 100 nM BA1, 4 experiments (Fig. 1D)): significantly reversed
effect on NMB-induced EGF receptor transactivation ([2]; data not shown): antagonized the ability of NMB to cause EGF receptor transactivation
effect on colony formation (NCI-H1299 cells [5]; 0.3 µM PD168368, 2 weeks (Fig. 5B2)): had little effect on colony formation

COc1cc2ncnc(Nc3ccc(Oc4ccccc4)cc3)c2cc1OC [PP2, 4-(4’-Phenoxyanilino)-6,7-dimethoxyquinzoline,6,7-Dimethoxy-N(4-phenoxyphenyl)-4-quinazolinamine]
effect on BA1-induced reactive oxygen species [1]: inhibited the increase in reactive oxygen species
% Fluorescence Intensity, inhibitor alone (basal) [1, 8]: 93 ± 5%
effect on basal reactive oxygen species ([1]; Tiron 5 mM): had little effect
effect of PP2 / GM6001 on NMB-induced EGF receptor transactivation [2]: markedly inhibited; also recorded: reduced significantly
effect on NMB-induced TGFα secretion [6]: reversed

COc1cc2ncnc(Nc3cccc(Cl)c3)c2cc1OC [AG1478, N-(3-Chlorophenyl)-6,7-dimethoxy-4-quinazolinamine]
effect on EGF receptor transactivation or ERK tyrosine phosphorylation caused by NMB-like peptides [3]: inhibited
effect on NMB-induced EGF receptor tyrosine phosphorylation ([7]; AG1478 10 µg/ml, data not shown): inhibited
